# Laboratory results: ChEMBL document CHEMBL1137706, “Design, synthesis, and anti-tumor evaluation of novel symmetrical bis-benzimidazoles” (Eur J Med Chem, 2009)
# Key:
# Type in all cases: functional, cell-based
# SK-OV-3 = experiment: Antitumor activity against human SKOV3 cells after 72 hrs by MTT assay; details: SK-OV-3, 72 h
# Summary of the method: (§1)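 Cells grown in RPMI1640 with 10% fetal bovine serum, seeded at 4.0 × 10^4 cells/well and left 4 h at 37 °C, 5% CO2 to adhere. Compound then added and incubation continued 72 h at 37 °C, 5% CO2. Viability read by standard MTT assay.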
# HeLa = experiment: Antitumor activity against human HeLa cells after 72 hrs by MTT assay; summary of the method: as §1
# BGC-823 = experiment: Antitumor activity against human BGC823 cells after 72 hrs by MTT assay; details: BGC-823, 72 h; summary of the method: as §1
SMILES,IC50 (SK-OV-3),IC50 (HeLa),IC50 (BGC-823)
CCOc1ccnc(CSc2nc3ccc(-c4ccc5nc(SCc6nccc(OCC)c6C)[nH]c5c4)cc3[nH]2)c1C,> 50 µM,> 50 µM,> 50 µM
COc1ccnc(CSc2nc3ccc(-c4ccc5nc(SCc6nccc(OC)c6C)[nH]c5c4)cc3[nH]2)c1C,> 50 µM,> 50 µM,> 50 µM
Clc1ccc(CSc2nc3ccc(-c4ccc5nc(SCc6ccc(Cl)nc6)[nH]c5c4)cc3[nH]2)cn1,> 50 µM,> 50 µM,> 50 µM
COc1c(Cl)ccnc1CSc1nc2ccc(-c3ccc4nc(SCc5nccc(Cl)c5OC)[nH]c4c3)cc2[nH]1,> 50 µM,45.4 µM,> 50 µM

# The remaining lines, values ahead:
IC50 (SK-OV-3),IC50 (HeLa),IC50 (BGC-823),SMILES
> 50 µM,> 50 µM,> 50 µM,COc1ccnc(CSc2nc3ccc(-c4ccc5nc(SCc6nccc(OC)c6OC)[nH]c5c4)cc3[nH]2)c1OC
23 µM,18.3 µM,> 50 µM,Cc1c(OCC(F)(F)F)ccnc1CSc1nc2ccc(-c3ccc4nc(SCc5nccc(OCC(F)(F)F)c5C)[nH]c4c3)cc2[nH]1
8.73 µM,> 50 µM,> 50 µM,c1cncc(CSc2nc3ccc(-c4ccc5nc(SCc6cccnc6)[nH]c5c4)cc3[nH]2)c1
0.00134 µM,,,CC(=O)O[C@H]1C(=O)[C@@]2(C)[C@H]([C@H](OC(=O)c3ccccc3)[C@]3(O)C[C@H](OC(=O)[C@H](O)[C@@H](NC(=O)c4ccccc4)c4ccccc4)C(C)=C1C3(C)C)[C@]1(OC(C)=O)CO[C@@H]1C[C@@H]2O [PACLITAXEL]
2.95 µM,> 50 µM,> 50 µM,COc1c(C)cnc(CSc2nc3ccc(-c4ccc5nc(SCc6ncc(C)c(OC)c6C)[nH]c5c4)cc3[nH]2)c1C
38.6 µM,7.1 µM,16.4 µM,c1ccc(CSc2nc3ccc(-c4ccc5nc(SCc6ccccn6)[nH]c5c4)cc3[nH]2)nc1
2.81 µM,32.4 µM,11 µM,c1cc(CSc2nc3ccc(-c4ccc5nc(SCc6ccncc6)[nH]c5c4)cc3[nH]2)ccn1
